Bioassay records as filed in PubChem BioAssay.
CHO parental Ca: counter-screen for OX1R antagonists: effect in parental CHO cells; 330,000 tested, 0.63% active; parental CHO-K1, ATP-induced calcium, Fluo-8 fluorescence; inhibition, % at 5.6 µM;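 active means inhibition above that plate's mean sample inhibition plus 3 SD, cut at about 26% in these data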;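 further: 0% = ATP-challenged DMSO wells and 100% = DMSO wells without ATP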
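Assay system: parental CHO cells; Read-out basis: percent inhibition of ATP-evoked calcium rise, normalized to controls; Benchmarks: ATP and no-ATP DMSO wells; Compound dosing: single nominal dose of 5.6 µM per compound; Signal: Fluo-8 calcium dye fluorescence; Also added: ATP as calcium-mobilizing challenge; Repeats: singlicate.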
M1 PAM parental: counter-screen for M1 PAMs: effect in parental CHO-K1 cells; ATP EC20, Fluo-8 calcium fluorescence; 0% at ATP EC20, 100% at ATP max; activation, % at 3 µM; 360,000 tested, 0.02% active; AID 602247;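 active means activation above the run cutoff, the mean activation of all test compounds plus 3 SD, cut at about 40% in these data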;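 further: peak over basal fluorescence ratio in a 140 s read after ATP addition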
OX1R antag-1: antagonists of human orexin 1 receptor (OX1R); O43613; OX1R-expressing cells, FRET antagonist read-out; inhibition, % at 6.6 µM; 330,000 tested, 1.8% active; AID 485270; in the data active means inhibition mostly above about 38%, no sharp cut-off; inactive means mostly below about 40%;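 further: 0% = agonist challenge alone and 100% = reference antagonist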
Target sequence (O43613 whole entry, looked up): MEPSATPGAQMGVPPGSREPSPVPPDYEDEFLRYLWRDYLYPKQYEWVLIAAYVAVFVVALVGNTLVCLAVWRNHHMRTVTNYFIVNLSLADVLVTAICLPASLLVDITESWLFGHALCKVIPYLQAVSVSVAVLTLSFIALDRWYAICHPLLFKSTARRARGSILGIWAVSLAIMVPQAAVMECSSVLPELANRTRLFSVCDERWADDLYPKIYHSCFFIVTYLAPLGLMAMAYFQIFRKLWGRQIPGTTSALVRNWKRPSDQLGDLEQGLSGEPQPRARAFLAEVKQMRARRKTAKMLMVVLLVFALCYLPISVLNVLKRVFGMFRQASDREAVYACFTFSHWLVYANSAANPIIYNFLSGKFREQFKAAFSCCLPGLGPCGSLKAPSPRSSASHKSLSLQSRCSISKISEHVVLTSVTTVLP
CHO-K1 Ca antag: counter-screen for M1 antagonists: effect in parental CHO-K1 cells. ATP-induced calcium, Fluo-8 fluorescence. inhibition, % at 3 µM. 360,000 tested, 0.6% active;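 active means inhibition above a per-plate cutoff, the plate's mean sample inhibition plus 3 SD, cut at about 24% in these data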;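 further: 0% = DMSO plus EC80 ATP and 100% = DMSO alone without ATP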
M1 ag parental: nonselective activator or artifact in parental CHO-K1 cells; Fluo-8 calcium fluorescence; scaled to maximal ATP response, vehicle zero; activation, % at 3 µM; 360,000 tested, 0.48% active; AID 602248; in the data active means activation above about 15%;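 further: untransfected CHO-K1 host cells lacking M1 receptor as counterscreen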
OX1R antag-2: antagonists of human orexin 1 receptor. O43613. CHO/OX1R cells, Fluo-8 calcium fluorescence, orexin A. inhibition, % at 5 µM. 330,000 tested, 0.43% active. AID 434989;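 active means inhibition above its plate's threshold, mean inhibition of all tested compounds on the plate plus 3 SD, cut at about 37% in these data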;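 further: 0% = orexin A challenge wells and 100% = SB-334867-A antagonist wells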
OX1R HTRF confirm: confirmation of human orexin 1 receptor antagonists, HTRF format | inhibition, % at 6.6 µM | shares compounds with OX1R antag-1 | 1,800 tested, 49% active | OX1R-expressing cells, HTRF antagonist assay; in the data active means inhibition above about 55%;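 further: CHO cells expressing OX1R stimulated with orexin A at about EC80; 0% = agonist challenge alone and 100% = reference antagonist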
CHO-K1 HTRF cnt: counter-screen for OX1R antagonists: effect in parental CHO-K1 cells; shares compounds with OX1R antag-1; HTRF counterscreen; inhibition, % at 6.6 µM; 1,800 tested, 48% active; AID 493232; in the data active means inhibition above about 17%;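 further: 0% = agonist challenge with vehicle and 100% = vehicle alone without agonist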
Numbers without * were called inactive. This is a sample that favours compounds with a hit; in the whole collection about 2.9% have one here.

How did O=c1[nH]c2cc3c(cc2cc1CN(Cc1cccs1)Cc1nnnn1Cc1ccco1)OCCO3 do in these assays?
CHO parental Ca: -3.2; M1 PAM parental: 13.7; OX1R antag-1: 102.7*; CHO-K1 Ca antag: -10.2; M1 ag parental: 0.4; OX1R antag-2: -0.2; OX1R HTRF confirm: 10.7; CHO-K1 HTRF cnt: 3.7

How did Cc1c(NC(=O)C(C)C)cccc1-c1nc2ncccc2o1 do in these assays?
CHO parental Ca: 0.1; M1 PAM parental: 10.7; OX1R antag-1: -2.7; CHO-K1 Ca antag: -9.2; M1 ag parental: 0.9; OX1R antag-2: -18.5

How did Cc1c(C)c2ccc(OCC(=O)Nc3ccc(S(N)(=O)=O)cc3)c(C)c2oc1=O do in these assays?
CHO parental Ca: 5.2; M1 PAM parental: 9.1; OX1R antag-1: 17.7; CHO-K1 Ca antag: 3.9; M1 ag parental: 0.0; OX1R antag-2: 4.8

How did CCCC(=O)OCCNc1cc(Sc2nccn2C)c2nonc2c1[N+](=O)[O-] do in these assays?
CHO parental Ca: 29.4; M1 PAM parental: 10.6; OX1R antag-1: 90.8*; CHO-K1 Ca antag: 3.0; M1 ag parental: -0.4; OX1R antag-2: 25.2; OX1R HTRF confirm: 72.1*; CHO-K1 HTRF cnt: 60.2*

What do the screens show for `Cc1csc(NC(=O)c2cnc3ccccc3n2)n1`?
CHO parental Ca: -1.1; M1 PAM parental: -6.2; OX1R antag-1: 113.4*; CHO-K1 Ca antag: -19.3; M1 ag parental: 2.0; OX1R antag-2: -11.3; OX1R HTRF confirm: 28.7; CHO-K1 HTRF cnt: 47.8*

How did O=[N+]([O-])c1ccc(C[n+]2cccc3ccc4cccnc4c32)cc1 do in these assays?
CHO parental Ca: -13.4; M1 PAM parental: 18.2; OX1R antag-1: 137.5*; CHO-K1 Ca antag: 4.1; M1 ag parental: 4.3; OX1R antag-2: 0.4; OX1R HTRF confirm: 44.5; CHO-K1 HTRF cnt: 56.3*

What do the screens show for `O=C(NCCc1ccccc1)[C@@H]1CC=C[C@@H]2CCN(Cc3ccc(Cl)c(Cl)c3)C(=O)[C@@H]21`?
CHO parental Ca: -28.6; M1 PAM parental: -8.7; OX1R antag-1: 81.9*; CHO-K1 Ca antag: -3.8; M1 ag parental: -0.7; OX1R antag-2: 16.8; OX1R HTRF confirm: 65.8*; CHO-K1 HTRF cnt: 4.6

Results for O=C1C2C(C(=O)N1/N=C/c1ccc([N+](=O)[O-])o1)C1C=CC2C12CC2 (stereo not drawn) ?
CHO parental Ca: -15.1; M1 PAM parental: 13.9; OX1R antag-1: 80.3*; CHO-K1 Ca antag: -1.1; M1 ag parental: -0.4; OX1R antag-2: -18.1; OX1R HTRF confirm: 46.5; CHO-K1 HTRF cnt: 59.2*

How did CC(C)Nc1ncnc2c1ncn2[C@H]1CN(C2CCCC2)C[C@@H](CO)O1 do in these assays?
M1 PAM parental: 20.0; CHO-K1 Ca antag: -17.1; M1 ag parental: 0.4

How did CCC(CC)N1CCN(S(=O)(=O)c2ccc(OC)cc2)CC1 do in these assays?
CHO parental Ca: -1.6; M1 PAM parental: 3.0; OX1R antag-1: 4.7; CHO-K1 Ca antag: -5.9; M1 ag parental: 0.6; OX1R antag-2: -15.1

Results for O=Cc1ccc(Sc2ncccn2)o1 ?
M1 PAM parental: 11.5; CHO-K1 Ca antag: -3.7; M1 ag parental: 12.4

Results for COc1ccc(C(=O)Nc2ccc(C3=NNC(=O)CC3C)cc2NC(=O)c2ccc(OC)cc2)cc1 (stereo not drawn) ?
CHO parental Ca: -23.9; M1 PAM parental: -6.0; OX1R antag-1: 6.0; CHO-K1 Ca antag: 20.6; M1 ag parental: 5.9; OX1R antag-2: -32.9

What do the screens show for `Cc1cc(C)c(NS(=O)(=O)c2ccc3c(c2)n(C)c(=O)n3C)c(C)c1`?
CHO parental Ca: -13.5; M1 PAM parental: 5.2; OX1R antag-1: 5.8; CHO-K1 Ca antag: -17.2; M1 ag parental: 0.3; OX1R antag-2: -21.7

How did COC(=O)C1=C(C)NC(=O)NC1c1ccc(-c2ccc(Cl)cc2)o1 (stereo not drawn) do in these assays?
CHO parental Ca: -10.5; M1 PAM parental: 16.7; OX1R antag-1: 14.1; CHO-K1 Ca antag: -18.9; M1 ag parental: 0.9; OX1R antag-2: -33.2

Results for CN(CCO)c1cc(N2CCN(C(=O)c3ccco3)CC2)c2nonc2c1[N+](=O)[O-] ?
CHO parental Ca: 3.0; M1 PAM parental: 9.7; OX1R antag-1: 106.9*; CHO-K1 Ca antag: 1.9; M1 ag parental: 3.6; OX1R antag-2: 1.6; OX1R HTRF confirm: 43.5; CHO-K1 HTRF cnt: 48.4*

Results for CCCCCCN1C=CC(=C2C(=O)c3ccccc3C2=O)C=C1 ?
CHO parental Ca: -16.8; M1 PAM parental: 31.9; OX1R antag-1: 20.9; CHO-K1 Ca antag: -20.9; M1 ag parental: 2.8; OX1R antag-2: -16.3

What do the screens show for `CCN(CC)S(=O)(=O)c1cc(NC(=O)C(C)OC(=O)c2[nH]c(C)c(C(C)=O)c2C)ccc1C` (stereo not drawn)?
CHO parental Ca: -6.7; M1 PAM parental: 14.3; OX1R antag-1: 0.1; CHO-K1 Ca antag: -7.3; M1 ag parental: 3.7; OX1R antag-2: -10.0

Results for CCCCN1C=CC(=C2N=c3cccc([N+](=O)[O-])c3=N2)C=C1 ?
CHO parental Ca: 5.8; M1 PAM parental: 15.3; OX1R antag-1: 156.6*; CHO-K1 Ca antag: -5.6; M1 ag parental: 0.8; OX1R antag-2: -0.6; OX1R HTRF confirm: 58.7*; CHO-K1 HTRF cnt: 100.3*

How did Cn1cc(Cl)c(C(=O)N/N=C/c2ccc3c4c(cccc24)CC3)n1 do in these assays?
CHO parental Ca: -25.1; M1 PAM parental: 11.8; OX1R antag-1: 91.5*; CHO-K1 Ca antag: 7.5; M1 ag parental: -0.3; OX1R antag-2: -3.2; OX1R HTRF confirm: 83.9*; CHO-K1 HTRF cnt: 10.6

What do the screens show for `O=C(NCCN1CCOCC1)c1ccc([N+](=O)[O-])cc1[N+](=O)[O-]`?
CHO parental Ca: -9.6; M1 PAM parental: 14.8; OX1R antag-1: 179.5*; CHO-K1 Ca antag: -5.9; M1 ag parental: 1.0; OX1R antag-2: -13.3; OX1R HTRF confirm: 72.9*; CHO-K1 HTRF cnt: 80.8*

What do the screens show for `Cc1ccc(NC2=C(N3CCCCC3)C(=O)c3ccccc3C2=O)cc1`?
CHO parental Ca: -13.6; M1 PAM parental: 21.5; OX1R antag-1: 13.3; CHO-K1 Ca antag: -6.2; M1 ag parental: 0.4; OX1R antag-2: -24.6

How did N#C/C(=C/c1ccc(-c2ccccc2[N+](=O)[O-])o1)C(N)=O do in these assays?
CHO parental Ca: 4.2; M1 PAM parental: 23.9; OX1R antag-1: 42.8; CHO-K1 Ca antag: -16.3; M1 ag parental: 2.6; OX1R antag-2: -12.9

What do the screens show for `CC/C(C)=N\N=C\c1c(O)n(CC)c2cc(C3=NNC(=O)CC3)ccc12`?
CHO parental Ca: -12.9; M1 PAM parental: 8.9; OX1R antag-1: 88.2*; CHO-K1 Ca antag: -4.9; M1 ag parental: 0.4; OX1R antag-2: -7.4; OX1R HTRF confirm: 20.6; CHO-K1 HTRF cnt: 14.0
